Data set [1] is described as follows: Percentage of remaining compound after 30 min incubation in human liver microsomes was determined as metabolic stability. It is filed as ADME, Microsome. As to conditions: read-out: Remaining compound. Put shortly:
(§1)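 Compound incubated with rat, dog or human liver microsomes for 30 min at 37 °C. Residual parent compound in the reaction mixture was measured directly by LC-MS and expressed as % remaining.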

Data set [2] can be described thus: Percentage of remaining compound after 30 min incubation in rat liver microsomes was determined as metabolic stability. It is filed as ADME, Microsome. As to conditions: read-out: Remaining compound. Summed up:
as §1
In general terms: Microsomes from liver hold many membrane-bound enzymes, among them those of drug oxidation.

Data set [3] is described as follows: Percentage of remaining compound after 30 min incubation in dog liver microsomes was determined as metabolic stability. It is filed as ADME, Canis lupus familiaris, Microsome. As to conditions: read-out: Remaining compound. Summed up:
as §1

The subject of data set [4] is Human immunodeficiency virus 1. The experiment in a line: Effective concentration of against HIV Wild Type (IIIB) strain. It is filed as functional, organism-based. As to conditions: for EC50: Human immunodeficiency virus 1. Summed up:
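Wild-type HIV-1 IIIB was tested in MT-4 cells by MTT colorimetric CPE assay. Compound was serially diluted, with virus at 200-250 CCID50/well and 30 000 cells/well. […] Mock-infected cultures were run in parallel for cytotoxicity.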

The test system of data set [5] is Human immunodeficiency virus 1. As to the kind of experiment: Effective concentration against PI-Resistant HIV strain (M5). It is filed as functional, organism-based. As to conditions: for EC50: Human immunodeficiency virus 1. Summed up: (§2)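 MTT cytopathic-effect assay in MT-4 cells infected with recombinant HIV carrying clinical-isolate-derived protease and RT sequences in an HXB2-derived backbone. Inoculum 200-250 CCID50/well, 30 000 cells/well, compound over a concentration range. Incubation 5 days at 37 °C, 5% CO2. […] Cytotoxicity run in parallel on mock-infected cells.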

The subject of data set [6] is Human immunodeficiency virus 1. The experiment in a line: Effective concentration against PI-Resistant HIV strain (M4). It is filed as functional, organism-based. As to conditions: for EC50: Human immunodeficiency virus 1. Put shortly:
as §2

In data set [7] the test system is Human immunodeficiency virus 1. As to the kind of experiment: Effective concentration against PI-Resistant HIV strain (M3). It is filed as functional, organism-based. The settings on record: for EC50: Human immunodeficiency virus 1. Put shortly:
as §2

The test system of data set [8] is Human immunodeficiency virus 1. As to the kind of experiment: Effective concentration as average activity on mutant HIV panel (AVMUT). The settings on record: for EC50: Human immunodeficiency virus 1. The format is functional, organism-based. Summed up: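 Mean pEC50 across the panel of PI-resistant recombinant clinical-isolate strains. Each strain was tested by MTT CPE assay in MT-4 cells at 200-250 CCID50/well and 30 000 cells/well, read after 5 days at 37 °C, 5% CO2.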

Data set [9] relates to Human immunodeficiency virus 1. As to the kind of experiment: Effective concentration against PI-Resistant HIV strain (M2). The format is functional, organism-based. As to conditions: for EC50: Human immunodeficiency virus 1. Put shortly: as §2
Data set [10] deals with Human immunodeficiency virus 1. As to the kind of experiment: Effective concentration against PI-Resistant HIV strain (M1). It is filed as functional, organism-based. Put shortly:
as §2

The nature of data set [11]: Area under concentration time curve value in dog after 80 mg/kg oral administration. It is filed as ADME, organism-based, Canis lupus familiaris. Also noted: dose 80 mg/kg, route oral. The settings on record: in vivo. Put shortly: (§3)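 Single oral dose of 80 mg/kg given to dogs as a PEG400 solution. Plasma exposure parameters are reported as the mean of four measurements, with the standard deviation in parentheses.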

Data set [12] in a line: Half-life in dog after 80 mg/kg oral administration. The format is ADME, organism-based, Canis lupus familiaris. The arrangement: dose 80 mg/kg, route oral. As to conditions: in vivo. Summed up:
as §3

Data set [13] can be described thus: Maximum plasma concentration in dog after 80 mg/kg oral administration. It is filed as ADME, organism-based, Canis lupus familiaris. The arrangement: dose 80 mg/kg, route oral. Put shortly:
as §3

Data set [14] in a line: Time to reach maximum concentration in dog after 80 mg/kg oral administration. The format is ADME, organism-based, Canis lupus familiaris. The settings on record: in vivo. The arrangement: dose 80 mg/kg, route oral. Put shortly:
as §3

With `CC(C)(C)NC(=O)[C@@H]1CN(Cc2cccnc2)CCN1C[C@@H](O)C[C@@H](Cc1ccccc1)C(=O)N[C@H]1c2ccccc2C[C@H]1O`, the share remaining at 0.5 h in data set [1] is 95%; in data set [2], 97%; in data set [3] it was 85%.
Regarding `Cc1ccc(S(=O)(=O)N(CC(C)C)C[C@@H](O)[C@H](Cc2ccccc2)NC(=O)OC2COC3OCCC23)cc1` (mixture of isomers), the EC50 is 5.25 nM in [4]; 40.7 nM in data set [5]; 38 nM in [6]; 35.5 nM in [7]; 60.3 nM in data set [8]; 107 nM in data set [9]. The molecule also had a 50% effective concentration (EC50) in [10] of 129 nM.
`CC(C)CN(C[C@@H](O)[C@H](Cc1ccccc1)NC(=O)O[C@H]1CO[C@@H]2OCC[C@@H]21)S(=O)(=O)c1ccc(N)cc1` gave an EC50 in data set [4] of 309 nM.
As for `CC(C)CN(C[C@@H](O)[C@H](Cc1ccccc1)NC(=O)O[C@H]1CO[C@H]2OCC[C@H]21)S(=O)(=O)c1ccc(N)cc1` (stereo in doubt; form 1), the “Log EC50” value in [4] is reported as -7.36; in data set [5] it was -6.9; in [6], -6.84; in [7], -6.76; in data set [8], -6.81; in data set [9] it was -6.72.
On to `CC(C)CN(C[C@@H](O)[C@H](Cc1ccccc1)NC(=O)O[C@H]1CO[C@H]2OCC[C@H]21)S(=O)(=O)c1ccc(CN)cc1`, for which the EC50 was 7.08 nM in [4]; 5.62 nM in [5]; 6.61 nM in data set [6]; 6.03 nM in [7]; 7.76 nM in data set [8]; 15.8 nM in data set [9]. The EC50 in data set [10] was 7.59 nM.
Take `CC(C)CN(C[C@@H](O)[C@H](Cc1ccccc1)NC(=O)O[C@H]1CO[C@H]2OCC[C@H]21)S(=O)(=O)c1cccc(N)c1`: the concentration giving a half-maximal response (EC50) in data set [4] was 4.37 nM; in data set [5], 26.3 nM; in data set [6] it was 26.3 nM; in data set [7], 28.2 nM; in data set [8], 42.7 nM; in data set [9] it was 47.9 nM. This molecule also gave an EC50 in data set [10] of 759 nM.
Consider `CC(C)CN(C[C@@H](O)[C@H](Cc1ccccc1)NC(=O)O[C@H]1CO[C@H]2OCC[C@H]21)S(=O)(=O)c1ccc(N)cc1` (stereo in doubt; form 2), for which the “Log EC50” value in data set [4] is given as -8.39; in [7], -8.14; in data set [8], -8.29; in data set [9] it was -8.14. Moreover, the AUC last in [11] stood at 74100 ng·h/mL. Moreover, the values for the fraction remaining at 0.5 h in [1], in data set [2] and in [3] were 85%, 92% and 80%, respectively. In data set [12], this molecule had a half-life of 0.781 h. The same molecule had a Cmax in data set [13] of 19100 ng/mL. Moreover, the Tmax in data set [14] was determined as 1 h. Also, the midpoint of the response in [10], the EC50, lay at 5.13 nM.
For `CC(C)CN(C[C@@H](O)[C@H](Cc1ccccc1)NC(=O)O[C@H]1CO[C@H]2OCC[C@H]21)S(=O)(=O)c1ccc2c(c1)OCO2`, the EC50 in data set [4] was 0.617 nM; in [5] it was 4.07 nM; in [6] it was 3.98 nM; in data set [7], 3.47 nM; in data set [8] it was 6.46 nM; in data set [9] it was 6.46 nM. Also, the concentration giving a half-maximal response (EC50) in data set [10] was 32.4 nM. Besides, the AUC last in [11] is 18100 ng·h/mL. The amount remaining at 0.5 h in [1] is 52%; in [2], 21%; in data set [3], 53%. This molecule gave a half-life in data set [12] of 2.06 h. For the same molecule, in data set [13], the Cmax came out at 3780 ng/mL. The Tmax in data set [14] was 2.5 h.
As for `CC(C)CN(C[C@@H](O)[C@H](Cc1ccccc1)NC(=O)O[C@@H]1CO[C@H]2OCC[C@H]21)S(=O)(=O)c1ccc(N)cc1`, the half-maximal effective concentration (EC50) in data set [4] was 240 nM; in data set [6] it was 1120 nM; in data set [7], 479 nM; in data set [8], 977 nM; in data set [9], 2240 nM; in [10], 759 nM.
With `COc1ccc(S(=O)(=O)N(CC(C)C)C[C@@H](O)[C@H](Cc2ccccc2)NC(=O)O[C@H]2CO[C@H]3OCC[C@H]32)cc1`, the EC50 in data set [4] is 0.589 nM; in [5], 2.88 nM; in data set [6], 4.68 nM; in [7] it was 2.24 nM; in data set [8], 4.47 nM; in [9] it was 6.03 nM. In [10], this molecule gave a 50% effective concentration (EC50) of 10.2 nM. Moreover, the AUC last in data set [11] worked out at 2700 ng·h/mL. Also, the fraction remaining at 0.5 h amounted to 56% in [1], 25% in data set [2] and 11% in data set [3]. The molecule also had a half-life in data set [12] of 1.47 h. In data set [13], the Cmax is 1180 ng/mL. The Tmax in [14] came to 0.6 h.
As for `CC(C)CN(C[C@@H](O)[C@H](Cc1ccccc1)NC(=O)O[C@H]1CO[C@H]2OCC[C@H]21)S(=O)(=O)c1ccc([N+](=O)[O-])cc1`, the EC50 is 2.45 nM in data set [4]; 45.7 nM in data set [5]; 21.9 nM in data set [6]; 4.57 nM in data set [7]; 21.4 nM in data set [8]; 29.5 nM in data set [9]. The EC50 in [10] is 33.9 nM.
Regarding `CC(C)CN(C[C@@H](O)[C@H](Cc1ccccc1)NC(=O)O[C@@H]1CO[C@@H]2OCC[C@@H]21)S(=O)(=O)c1ccc(N)cc1`, the EC50 in data set [4] was 10.7 nM; in data set [5], 26.3 nM; in data set [6] it was 21.4 nM; in [7], 21.4 nM; in data set [8], 30.9 nM; in data set [9] it was 60.3 nM. The same molecule had an EC50 in data set [10] of 37.2 nM.
`CC(C)CN(C[C@@H](O)[C@H](Cc1ccccc1)NC(=O)OC1COC2OCCC12)S(=O)(=O)c1ccccc1` (mixture of isomers): the EC50 is 2.75 nM in data set [4]; 30.9 nM in [5]; 41.7 nM in data set [6]; 47.9 nM in [7]; 67.6 nM in [8]; 135 nM in data set [9]. This molecule gave an EC50 in [10] of 166 nM.
For `CC(C)CN(C[C@@H](O)[C@H](Cc1ccccc1)NC(=O)O[C@H]1CO[C@H]2OCC[C@H]21)S(=O)(=O)c1ccc(I)cc1`, the EC50 in data set [4] is 1.51 nM; in data set [5], 5.01 nM; in data set [6] it was 5.25 nM; in data set [7] it was 4.07 nM; in [8], 8.71 nM; in [9] it was 13.8 nM. For the same molecule, the EC50 in [10] was 33.1 nM.
With `CC(C)CN(C[C@@H](O)[C@H](Cc1ccccc1)NC(=O)O[C@H]1CCOC1)S(=O)(=O)c1ccc(N)cc1`, the EC50 in data set [4] is 37.2 nM; in data set [5] it was 741 nM; in [6], 170 nM; in data set [7], 195 nM; in data set [8], 324 nM; in [9], 204 nM. Besides, in [10], it took 741 nM to reach a half-maximal effect (EC50). The fraction remaining at 0.5 h was 116% in [1], 83% in data set [2] and 81% in data set [3].
`CC(C)CN(C[C@@H](O)[C@H](Cc1ccccc1)NC(=O)O[C@H]1CO[C@H]2OCC[C@H]21)S(=O)(=O)c1ccc(C#N)cc1`: the EC50 in [4] was 5.25 nM; in data set [5], 138 nM; in data set [6], 89.1 nM; in data set [7], 39.8 nM; in [8], 97.7 nM; in data set [9], 155 nM. Besides, the midpoint of the response in data set [10], the EC50, lay at 115 nM.
For the molecule `CC(=O)c1ccc(S(=O)(=O)N(CC(C)C)C[C@@H](O)[C@H](Cc2ccccc2)NC(=O)O[C@H]2CO[C@H]3OCC[C@H]32)cc1`, the EC50 is 1.95 nM in data set [4]; 11.7 nM in data set [5]; 6.03 nM in data set [7]; 13.8 nM in data set [8]; 15.8 nM in [9]; 31.6 nM in data set [10].
For `CC(C)CN(C[C@@H](O)[C@H](Cc1ccccc1)NC(=O)O[C@H]1CO[C@H]2OCC[C@H]21)S(=O)(=O)c1ccc(O)cc1`, the concentration giving a half-maximal response (EC50) is 6.31 nM in [4]; 6.17 nM in data set [5]; 6.03 nM in data set [6]; 6.03 nM in data set [7]; 8.71 nM in [8]; 10 nM in data set [9]. Further, the EC50 in data set [10] was 23.4 nM.

One may read the EC50 as the concentration giving half of the maximal effect. Low readings indicate greater potency, high ones weaker potency. A word on the half-life: it is how long it takes for the measured level to halve. A higher half-life goes with slow loss. As usually defined, the Cmax is the maximum level reached in the sampled fluid or tissue. What is called Tmax is the time from dosing to the highest level.

The values are drawn from ChEMBL document CHEMBL1142722, “Discovery and selection of TMC114, a next generation HIV-1 protease inhibitor” (J Med Chem, 2005).
